The structures appear in SMILES notation.

These results are taken from ChEMBL document CHEMBL1124387, “Cardiotonic agents. 9. Synthesis and biological evaluation of a series of (E)-4,5-dihydro-6-[2-[4-(1H-imidazol-1-yl)phenyl]ethenyl]-3 (2H)-pyridazinones: a novel class of compounds with positive inotropic, antithrombotic, and vasodilatory activities for the treatment of congestive heart failure” (J Med Chem, 1989).

In the first data set the test system is Canis familiaris. Put plainly: Hemodynamic activity in anesthetized dog as percent change from baseline (2271 mmHg/s) in left ventricular myocardial activity at 1 mg/kg administered intravenously. Format: functional, Canis lupus familiaris, Heart left ventricle. The following applies: route intravenous.
`CCc1[nH]c(=O)[nH]c1C(=O)c1ccncc1` [PIROXIMONE]: the Change is listed as 144%.

Another data set has as its system Canis familiaris. Put plainly: Hemodynamic activity in anesthetized dog as percent change in left ventricular myocardial activity from baseline (2271 mmHg/s) at 0.001 mg/kg administered intravenously. The following applies: route intravenous. Format: functional, Canis lupus familiaris, Heart left ventricle. In short, it runs like this:
(§1)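 Acutely instrumented anesthetized dogs (n = 6), 30-min control period. Compound in 0.9% saline, or dilute HCl diluted with saline, at 0.1 mL/kg iv over 1 min. At least four ascending half-log doses, 10 min apart, one compound per animal. Recorded: LV dP/dtmax, heart rate, aortic pressure and forelimb resistance. Values are maximum response from control average ± SEM.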
In turn, `CC1CC(O)=NN=C1c1ccc(-n2ccnc2)cc1` (centres undefined) [CI-930] gave a Change of 11%.

Another data set is filed under the species Homo sapiens. Put plainly: In vitro inhibition of collagen stimulated platelet aggregation in human thrombocyte enriched plasma. It counts as functional.
Details: not given
In short, it runs like this:
(§2)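 Human platelet-rich plasma from aspirin/NSAID-free donors, adjusted to 250 000 platelets/μL with platelet-poor plasma. Drug in DMSO/saline (1% DMSO final) was added before ADP or collagen, with doses set by titration. Read-out was aggregation extent (ADP, curve height) or rate (collagen, major slope) as % of saline control.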
In turn, `CC(=O)Nc1ccc(/C=C/C2=NNC(=O)C(C)(C)C2)cc1` registered an IC50 of 0.25 µM.

For `Cc1ncn(-c2ccc(/C=C/C3=NNC(=O)CC3C)cc2)c1C` (centres undefined), the IC50 was 1.5 µM.

On to `CC1CC(=O)NN=C1/C=C/c1ccc(-n2cnc3c2CCCC3)cc1` (centres undefined), for which the IC50 came to 0.6 µM.

Turning to `CC1CC(O)=NN=C1c1ccc(-n2ccnc2)cc1` (centres undefined) [CI-930], half-maximal inhibition (IC50) required 0.01 µM. This IC50 is about 60-fold lower than that of the compound before.

For the compound `CCc1[nH]c(=O)[nH]c1C(=O)c1ccncc1` [PIROXIMONE], half-maximal inhibition (IC50) required 15 µM.

The next data set concerns Canis familiaris. Briefly: Hemodynamic activity in anesthetized dog as percent change in left ventricular myocardial activity from baseline (2271 mmHg/s) at 0.01 mg/kg administered intravenously. It counts as functional, Canis lupus familiaris, Heart left ventricle. To be noted: route intravenous. In short, it runs like this:
as §1
Consider `CC1CC(O)=NN=C1c1ccc(-n2ccnc2)cc1` (centres undefined) [CI-930], for which the Change came to 51%.

Turning to `CCc1[nH]c(=O)[nH]c1C(=O)c1ccncc1` [PIROXIMONE], the Change was 8%.

Test system in another data set: not listed separately
Put plainly: Partition coefficient (logP). To be noted: octanol/water. It counts as physicochemical.
Take `CC1CC(=O)NN=C1/C=C/c1ccc(-n2cnc3c2CCCC3)cc1` (centres undefined): the logP was 3.1.

In the case of `CC1CC(O)=NN=C1c1ccc(-n2ccnc2)cc1` (centres undefined) [CI-930], the logP turned out to be 1.29.

Target in the next data set: not listed separately
Put plainly: Inhibition of phosphodiesterase 3 from guinea pig cardiac tissue at 1E-7-1E-4M or 1.0E-6 to 1E-3 M. Set-up: species or system Cavia porcellus.
Details: not given
The procedure, abridged:
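Fraction III cAMP-PDE from guinea pig heart or human platelets. Substrate [3H]cyclic AMP 1.0 μM at 30°C, with hydrolysis held to ≤10-20% and kept linear over 30 min. Compounds in DMSO, 2.5% final.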
Consider `CC1CC(=O)NN=C1/C=C/c1ccc(-n2cnc3c2CCCC3)cc1` (centres undefined), for which the IC50 was found to be 0.1 µM.

The species entered for another data set is Homo sapiens. Put plainly: In vitro inhibition of ADP stimulated platelet aggregation in human whole blood.
Details: not given
It counts as functional. In short, it runs like this: (§3)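 Human whole blood from aspirin/NSAID-free fasted donors, read by impedance aggregometry 5 min after adding ADP or collagen. Aggregation expressed as % of control (2-6 replicates), plotted against log drug concentration; IC50 obtained by extrapolation.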
`CC1CC(O)=NN=C1c1ccc(-n2ccnc2)cc1` (centres undefined) [CI-930] returned an IC50 of 0.4 µM. In other words, the sub-micromolar range.

The next data set deals with Canis familiaris. Put plainly: Hemodynamic activity in anesthetized dog as percent change from baseline (2271 mmHg/s) in left ventricular myocardial activity at 0.3 mg/kg administered intravenously. It counts as functional, Canis lupus familiaris, Heart left ventricle. To be noted: route intravenous.
The compound `CCc1[nH]c(=O)[nH]c1C(=O)c1ccncc1` [PIROXIMONE] had a Change of 93%.

Another data set is filed under the species Homo sapiens. Put plainly: In vitro inhibition of collagen stimulated platelet aggregation in human whole blood. Format: functional.
Details: not given
In short, it runs like this: as §3
Regarding `CC1CC(O)=NN=C1c1ccc(-n2ccnc2)cc1` (centres undefined) [CI-930], the IC50 worked out at 45 µM.

For another data set, the species on record is Canis familiaris. Put plainly: 50% increase in myocardial contractility (dP/dT max) in dogs. It counts as functional, Canis lupus familiaris, Myocardium.
Details: not given
The procedure, abridged: as §1
For the compound `CC(=O)Nc1ccc(/C=C/C2=NNC(=O)C(C)(C)C2)cc1`, the Dose came out at 1 mg/kg.

In turn, `Cc1ncn(-c2ccc(/C=C/C3=NNC(=O)CC3C)cc2)c1C` (centres undefined) displayed a Dose of 0.05 mg/kg.

With `CC1CC(=O)NN=C1/C=C/c1ccc(-n2cnc3c2CCCC3)cc1` (centres undefined), the Dose was 0.05 mg/kg.

A further data set has as its system Canis familiaris. Briefly: Hemodynamic activity in anesthetized dog as percent change in left ventricular myocardial activity from baseline (2271 mmHg/s) at 0.003 mg/kg administered intravenously. It counts as functional, Canis lupus familiaris, Heart left ventricle. The following applies: route intravenous. The procedure, abridged: as §1
In turn, `CC1CC(O)=NN=C1c1ccc(-n2ccnc2)cc1` (centres undefined) [CI-930] gave a Change of 25%.

In the next data set the target is Phosphodiesterase 3 (Homo sapiens, UniProt Q14432+Q13370). Put plainly: Inhibition of Phosphodiesterase 3 from human platelets at 1E-7-1E-4M or 1.0E-6 to 1E-3 M.
Details: not given
In short, it runs like this: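 Fraction III cAMP-PDE from guinea pig heart or human platelets. Substrate [3H]cyclic AMP 1.0 μM at 30°C, with hydrolysis held to ≤10-20% and kept linear over 30 min.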
Turning to `CC1CC(=O)NN=C1/C=C/c1ccc(-n2cnc3c2CCCC3)cc1` (centres undefined), the half-maximal inhibitory concentration (IC50) amounted to 0.018 µM.

For the next data set, the system named is Canis familiaris. Briefly: Hemodynamic activity in anesthetized dog as percent change from baseline (2271 mmHg/s) in left ventricular myocardial activity at 0.1 mg/kg administered intravenously. Format: functional, Canis lupus familiaris, Heart left ventricle. The following applies: route intravenous.
In turn, `CC1CC(O)=NN=C1c1ccc(-n2ccnc2)cc1` (centres undefined) [CI-930] yielded a Change of 149%.

Regarding `CCc1[nH]c(=O)[nH]c1C(=O)c1ccncc1` [PIROXIMONE], the Change came to 41%.

Another data set is filed under the species Homo sapiens. Briefly: In vitro inhibition of ADP stimulated platelet aggregation in human thrombocyte enriched plasma. It counts as functional.
Details: not given
In short, it runs like this:
as §2
Regarding `CC(=O)Nc1ccc(/C=C/C2=NNC(=O)C(C)(C)C2)cc1`, the IC50 is 4 µM.

On to `Cc1ncn(-c2ccc(/C=C/C3=NNC(=O)CC3C)cc2)c1C` (centres undefined), for which half-maximal inhibition (IC50) was put at 30 µM.

As for `CC1CC(=O)NN=C1/C=C/c1ccc(-n2cnc3c2CCCC3)cc1` (centres undefined), half-maximal inhibition (IC50) was put at 6 µM.

For the compound `CC1CC(O)=NN=C1c1ccc(-n2ccnc2)cc1` (centres undefined) [CI-930], the IC50 came to 4 µM. This IC50 is about 1.5-fold lower than that of the compound before.

`CCc1[nH]c(=O)[nH]c1C(=O)c1ccncc1` [PIROXIMONE] returned an IC50 of 60 µM.

A further data set concerns Canis familiaris. Put plainly: Hemodynamic activity in anesthetized dog as percent change in left ventricular myocardial activity from baseline (2271 mmHg/s) at 0.03 mg/kg administered intravenously. It counts as functional, Canis lupus familiaris, Heart left ventricle. To be noted: route intravenous. The procedure, abridged: as §1
`CC1CC(O)=NN=C1c1ccc(-n2ccnc2)cc1` (centres undefined) [CI-930] had a Change of 124%.

`CCc1[nH]c(=O)[nH]c1C(=O)c1ccncc1` [PIROXIMONE] registered a Change of 16%.
